Screening results from PubChem BioAssay.
This is a sample that favours compounds with a hit; in the whole collection about 2.3% have one here.
TRPC4 agonist = activators of mouse TRPC4 channel. Q9QUQ5. HEK293 TRPC4beta/mu-opioid, Fluo4 calcium fluorescence; stronger effect = higher value. B-score at 10 µM. 310,000 compounds, 0.49% hits. AID 2237;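 active = B-score above 5 SD of library B-scores, and initial fluorescence ratio not above library mean plus 5 SD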;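 note: positive B-score marks a calcium rise read as TRPC4 activation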
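Material: HEK293 stable line with TRPC4beta plus mu-opioid receptor; technique: Fluo4 calcium-sensitive dye fluorescence, kinetic, 1 Hz baseline; timing: Fluo4 dye loading 45 min at room temperature, 110 s recording; controls: assay buffer as low control, maximal DAMGO as high control; read-out: integrated baseline-normalised fluorescence ratio, converted to per-well B score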
TRPC4 PAM = TRPC4 (mouse) allosteric potentiation. Q9QUQ5. HEK293 TRPC4beta/mu-opioid, DAMGO EC20, Fluo-4 Ca2+ flux; stronger effect = higher value. B-score at 10 µM. 310,000 compounds, 0.42% hits. AID 2227;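 active = B-score of calcium response area above 5 SD of library B-scores, with initial fluorescence ratio within 5 SD of library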;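 note: B-score of integrated fluorescence ratio over time as area under calcium response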
TRPC6 inh = blocks the mouse TRPC6 cation channel. B-score at 10 µM. AID 2553. Q61143. HEK293-TRPC6, membrane potential dye, ACh-evoked depolarization; stronger effect = lower value. 310,000 compounds, 1.1% hits;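 active = B-score under library mean minus 3 SD, initial fluorescence not abnormally high, positive integrated signal ratio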;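 note: B-score derived from integrated fluorescence ratio over the kinetic read; more negative B-score means stronger inhibition of depolarization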
Target sequence (Q61143 whole entry, looked up): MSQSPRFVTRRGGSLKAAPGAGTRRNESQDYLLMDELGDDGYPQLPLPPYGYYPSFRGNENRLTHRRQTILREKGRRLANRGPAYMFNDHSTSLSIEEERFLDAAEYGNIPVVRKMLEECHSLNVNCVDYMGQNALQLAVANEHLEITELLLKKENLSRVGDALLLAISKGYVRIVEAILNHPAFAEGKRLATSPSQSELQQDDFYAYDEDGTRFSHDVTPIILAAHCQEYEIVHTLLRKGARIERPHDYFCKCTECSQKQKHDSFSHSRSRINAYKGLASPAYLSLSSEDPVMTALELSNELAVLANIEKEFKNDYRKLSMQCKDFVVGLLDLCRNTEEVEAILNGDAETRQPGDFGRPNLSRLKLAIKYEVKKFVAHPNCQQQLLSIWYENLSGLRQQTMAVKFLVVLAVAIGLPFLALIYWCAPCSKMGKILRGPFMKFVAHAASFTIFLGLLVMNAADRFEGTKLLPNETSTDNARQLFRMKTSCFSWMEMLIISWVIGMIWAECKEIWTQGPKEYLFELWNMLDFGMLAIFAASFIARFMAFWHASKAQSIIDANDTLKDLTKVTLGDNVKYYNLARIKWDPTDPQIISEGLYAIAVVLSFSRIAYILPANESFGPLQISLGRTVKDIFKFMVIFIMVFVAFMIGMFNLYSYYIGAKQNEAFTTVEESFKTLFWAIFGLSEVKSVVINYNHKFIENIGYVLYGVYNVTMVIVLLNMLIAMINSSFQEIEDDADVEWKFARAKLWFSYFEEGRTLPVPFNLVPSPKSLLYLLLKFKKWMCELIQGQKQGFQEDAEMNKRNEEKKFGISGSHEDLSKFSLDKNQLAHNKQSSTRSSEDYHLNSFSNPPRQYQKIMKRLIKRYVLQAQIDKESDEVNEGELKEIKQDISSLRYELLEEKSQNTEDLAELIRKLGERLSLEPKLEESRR
TRPC6 act = activators of mouse TRPC6 channel; 310,000 compounds, 0.13% hits; B-score at 10 µM; Q61143; HEK293-TRPC6 membrane potential dye fluorescence; stronger effect = higher value;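 active = B-score of the integrated fluorescence ratio above library mean plus 3 SD, and starting fluorescence ratio within library mean plus 5 SD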;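 note: higher score means more depolarization so channel activation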
TRPC4 inh = TRPC4 (mouse) channel inhibition; HEK293 TRPC4beta/mu-opioid, DAMGO-evoked Fluo4 calcium flux; stronger effect = lower value; 300,000 compounds, 0.39% hits; B-score at 10 µM;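 active = B-score over 3 SD under the library average, no early fluorescence shift, positive overall ratio signal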
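Test system – stable TRPC4beta/mu-opioid receptor HEK293 cells · Probe or stimulus – DAMGO, a submaximal dose followed by a maximal one · Dosing – one concentration per compound · Signal – Fluo4 calcium fluorescence by kinetic imaging, 5 s 1 Hz baseline · Evaluation – per-well B score of integrated baseline-normalized Fluo4 ratio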
TRPC4 spec 2 = second selectivity test of TRPC6 inhibitors: effect on mouse TRPC4; 920 compounds, 42% hits; HEK293 TRPC4/MOR, membrane potential dye fluorescence; channel activated by saturating DAMGO dose; shares compounds with TRPC6 inh; inhibition, % at 10 µM;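 active = compounds whose fluorescence signal differed from control wells by over 3 SD, either direction, in both duplicate plates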
TRPC4 spec = selectivity of TRPC6 inhibitors: effect on mouse TRPC4 | shares compounds with TRPC6 inh | HEK293 TRPC4/mu-opioid, membrane potential fluorescence | activity change, negative = inhibition, % at 10 µM | 920 compounds, 61% hits | AID 2777;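 active = rise or fall in signal beyond 3 SD of buffer-only wells in both replicate plates, either sign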;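 note: integrated kinetic ratio of fluorescence range over baseline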
HEK293 MPD ctr 2-1 = second counter-screen for TRPC6 inhibitors: parental HEK293 cells. 920 compounds, 31% hits. parental HEK293 membrane potential dye fluorescence; maximal acetylcholine challenge after compound addition. shares compounds with TRPC6 inh. signal change vs control, % at 10 µM;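 active = membrane potential signal moving either way by over 3 SD of the maximum-effect control, in both duplicate plates, meaning non-specific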
HEK293 MPD ctr-1 = parental HEK293 nonspecific activity of TRPC6 inhibitors. 920 compounds, 60% hits. membrane potential signal change, % at 10 µM. shares compounds with TRPC6 inh. parental HEK293 membrane potential dye fluorescence;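 active = membrane potential signal shifting up or down by more than 3 SD of buffer-only wells, on both duplicate plates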
HEK293 MPD ctr-2 = counter-screen for TRPC6 modulators: effect in parental HEK293 cells | membrane potential dye fluorescence | membrane potential signal change, % at 10 µM | 2,400 compounds, 51% hits | shares compounds with TRPC6 inh | AID 488924;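 active = membrane potential signal moves up or down beyond 5 SD from buffer-only wells, on both duplicate plates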
HEK293 MPD ctr 2-2 = parental HEK293 nonspecific activity of TRPC6 modulators, second screen; shares compounds with TRPC6 inh; membrane potential dye fluorescence; after compound, maximal acetylcholine stimulation; inhibition, % at 10 µM; 2,400 compounds, 14% hits; AID 488926;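 active = membrane potential signal drops by more than 5 SD from the mean control signal, in both duplicate plates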;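 note: plate controls were acetylcholine ECmax control wells for no effect and buffer only wells for full effect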
TRPC4 ctr mod = selectivity of TRPC6 modulators against mouse TRPC4; shares compounds with TRPC6 inh; HEK293 TRPC4/mu-opioid, membrane potential fluorescence; percent change from control (negative = decrease, positive = increase), % at 10 µM; 2,400 compounds, 69% hits; AID 488927;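 active = membrane potential signal moved up or down beyond 5 SD of buffer control wells, in both duplicate plates, actives on both sides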;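 note: plate controls were assay buffer wells for no effect and DAMGO maximal-effect wells for full effect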
TRPC4/MOR inh 2 = second check of whether TRPC6 modulators also affect mouse TRPC4 | HEK293 TRPC4/mu-opioid, membrane potential dye fluorescence; stimulated with maximal-effect DAMGO | AID 488928 | 2,400 compounds, 55% hits | inhibition, % at 10 µM | shares compounds with TRPC6 inh;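 active = drop in membrane potential signal beyond 5 SD of the control wells in both duplicate plates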;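 note: TRPC4 counter screen for TRPC6 hits run under conditions tuned for TRPC6 not TRPC4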
TRPC6 inh conf = mouse TRPC6 inhibitor confirmation | inhibition, % at 10 µM | HEK293-TRPC6, membrane potential dye, ACh-evoked depolarization | shares compounds with TRPC6 inh | 3,300 compounds, 43% hits | AID 488960;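 active = fluorescence ratio falls more than 5 SD below the full-stimulation control mean, in both duplicate runs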;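 note: integrated fluorescence ratio of peak minus minimum over baseline after agonist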
TRPC6 act conf = confirmation of mouse TRPC6 activators; shares compounds with TRPC6 inh; 2,800 compounds, 11% hits; activation, % at 10 µM; HEK293-TRPC6 membrane potential dye fluorescence, FDSS;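 active = ratio signal rise beyond 5 SD above unstimulated control wells' mean, seen in both duplicate runs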;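 note: plate controls were buffer EC0 wells for no effect and acetylcholine ECmax response for full effect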
The depositor's hits bear a star.

How did Fc1ccc(Nc2ncnc3sc4c(c23)CCC4)cc1F do in these assays?
TRPC4 agonist: inactive; TRPC4 PAM: inactive; TRPC6 inh: inactive; TRPC6 act: inactive; TRPC4 inh: inactive

Results for CN(C)CCCN(C(=O)c1ccc(Br)s1)c1nc2cc3c(cc2s1)OCCO3 ?
TRPC4 agonist: 63*; TRPC4 PAM: inactive; TRPC6 inh: -6.39*; TRPC6 act: inactive; TRPC4 inh: inactive; HEK293 MPD ctr-2: inactive; HEK293 MPD ctr 2-2: inactive; TRPC4 ctr mod: -13.5%*; TRPC4/MOR inh 2: 81.5%*; TRPC6 inh conf: 59.5%*; TRPC6 act conf: inactive

What do the screens show for `COc1ccc(/C=C(/NC(=O)/C=C/c2ccccc2)C(=O)N2CCOCC2)cc1`?
TRPC4 agonist: inactive; TRPC4 PAM: inactive; TRPC6 inh: -5.84*; TRPC6 act: inactive; TRPC4 inh: inactive; HEK293 MPD ctr-2: inactive; HEK293 MPD ctr 2-2: inactive; TRPC4 ctr mod: inactive; TRPC4/MOR inh 2: inactive; TRPC6 inh conf: 41.5%*; TRPC6 act conf: inactive

Results for COC(=O)c1cccc(CSC(=S)N2CCCC2)c1 ?
TRPC4 agonist: inactive; TRPC4 PAM: inactive; TRPC6 inh: inactive; TRPC6 act: 12.7*; TRPC4 inh: inactive; HEK293 MPD ctr-2: inactive; HEK293 MPD ctr 2-2: inactive; TRPC4 ctr mod: inactive; TRPC4/MOR inh 2: inactive; TRPC6 act conf: 130.0%*

What do the screens show for `CNC(=O)Cn1c(C)cc(=O)c2cccc(C)c21`?
TRPC4 agonist: inactive; TRPC4 PAM: inactive; TRPC6 inh: -6.25*; TRPC6 act: inactive; TRPC4 inh: inactive; HEK293 MPD ctr-2: -397.5%*; HEK293 MPD ctr 2-2: inactive; TRPC4 ctr mod: -54.5%*; TRPC4/MOR inh 2: 30.5%*; TRPC6 inh conf: inactive; TRPC6 act conf: inactive

Results for CCOC(=O)c1c(NC(=O)CSc2nnc(C)c(=O)[nH]2)sc2c1CCCC2 ?
TRPC4 agonist: inactive; TRPC4 PAM: inactive; TRPC6 inh: inactive; TRPC6 act: inactive; TRPC4 inh: inactive

What do the screens show for `C/C(=N\Nc1nc(C)cc(C)n1)c1ccc(N2CCOCC2)cc1`?
TRPC4 agonist: inactive; TRPC4 PAM: inactive; TRPC6 inh: inactive; TRPC6 act: inactive; TRPC4 inh: inactive

What do the screens show for `Cc1c(C(=O)N2CCCC2)oc2c1-c1nn(CC(=O)NCCCN3CCCCC3C)cc1CC2` (stereo not given)?
TRPC4 agonist: inactive; TRPC4 PAM: inactive; TRPC6 inh: inactive; TRPC6 act: inactive; TRPC4 inh: inactive

How did CCOc1ccc(CCNC(=O)COC(=O)c2cccc(S(=O)(=O)N3CCOCC3)c2)cc1OCC do in these assays?
TRPC4 agonist: inactive; TRPC4 PAM: inactive; TRPC6 inh: inactive; TRPC6 act: inactive; TRPC4 inh: inactive

How did CC(C)(C)C(=O)/C=c1\s/c(=C\c2ccc(-c3ccc([N+](=O)[O-])cc3)o2)c(=O)n1CC(=O)NC(N)=O do in these assays?
TRPC4 agonist: 62*; TRPC4 PAM: 21*; TRPC6 inh: inactive; TRPC6 act: 57.3*; TRPC4 inh: inactive; HEK293 MPD ctr-2: active; HEK293 MPD ctr 2-2: inactive; TRPC4 ctr mod: 348.0%*; TRPC4/MOR inh 2: inactive; TRPC6 inh conf: inactive; TRPC6 act conf: 418.0%*

What do the screens show for `COc1ccc(CCNc2c3ccccc3nc3ccccc23)cc1OC`?
TRPC4 agonist: inactive; TRPC4 PAM: inactive; TRPC6 inh: -6.84*; TRPC6 act: inactive; TRPC4 inh: inactive; TRPC4 spec 2: 67.5%*; TRPC4 spec: -23.6%*; HEK293 MPD ctr 2-1: inactive; HEK293 MPD ctr-1: -411.5%*; TRPC6 inh conf: inactive; TRPC6 act conf: inactive

What do the screens show for `CC1CCN(C2=C(NS(=O)(=O)c3ccc(Cl)cc3)C(=O)c3ccccc3C2=O)CC1`?
TRPC4 agonist: inactive; TRPC4 PAM: inactive; TRPC6 inh: -6.49*; TRPC6 act: inactive; TRPC4 inh: inactive; HEK293 MPD ctr-2: inactive; HEK293 MPD ctr 2-2: inactive; TRPC4 ctr mod: -10.5%*; TRPC4/MOR inh 2: 51.5%*; TRPC6 inh conf: inactive; TRPC6 act conf: inactive

Results for Cc1ccsc1C(C(=O)NC(C)(C)C)N(Cc1ccco1)C(=O)c1csnn1 (stereo not given) ?
TRPC4 agonist: inactive; TRPC4 PAM: inactive; TRPC6 inh: inactive; TRPC6 act: inactive; TRPC4 inh: inactive

What do the screens show for `O=C(COc1ccc(C(=O)c2ccccc2)cc1)Nc1cccnc1`?
TRPC4 agonist: inactive; TRPC4 PAM: inactive; TRPC6 inh: inactive; TRPC6 act: inactive; TRPC4 inh: inactive

What do the screens show for `CCNC(=O)CC1C(=O)N(c2ccc(C)cc2)C(=O)N1CCC(C)C` (stereo not given)?
TRPC4 agonist: inactive; TRPC4 PAM: inactive; TRPC6 inh: inactive; TRPC6 act: inactive; TRPC4 inh: inactive

Results for COc1ccc(C2C3=C(CC(C)(C)CC3=O)Oc3ncn(Cc4ccccc4)c(=N)c32)cc1 (stereo not given) ?
TRPC4 agonist: inactive; TRPC4 PAM: inactive; TRPC6 inh: -5.44*; TRPC6 act: inactive; TRPC4 inh: inactive; HEK293 MPD ctr-2: 145.5%*; HEK293 MPD ctr 2-2: inactive; TRPC4 ctr mod: 21.5%*; TRPC4/MOR inh 2: 69.0%*; TRPC6 inh conf: 54.0%*
